{"data": "Experimental data collected from several papers", "target": "Casein kinase I isoform gamma-1 (CSNK1G1, Homo sapiens, UniProt Q9HCP0)", "note": "Lines come from different studies, so protocols differ."}
{"SMILES": "CN1CCN(C(=O)c2ccc(NC(=O)Nc3ccc(N(C)c4ccnc(Nc5ccc(CS(C)(=O)=O)cc5)n4)cc3)cc2)CC1", "assay": "binding", "conditions": "1 µM", "endpoint": "remaining binding", "value": "100%"}
{"SMILES": "C=CC(=O)N1CCC[C@@H](n2nc(-c3ccc(Oc4ccccc4)cc3)c3c(N)ncnc32)C1", "assay": "enzyme activity, inhibitor", "conditions": "1 µM", "endpoint": "inhibition", "value": "7%"}
{"SMILES": "Cc1cc(O)c(-c2ccc([C@@H](C)CN(C)C)cc2)c2c1[nH]c(=O)c1sccc12", "assay": "enzyme activity, inhibitor", "conditions": "0.1 µM", "endpoint": "inhibition", "value": "-2.19%"}
{"SMILES": "CO[C@@H]1[C@H](N(C)C(=O)c2ccccc2)C[C@H]2O[C@]1(C)n1c3ccccc3c3c4c(c5c6ccccc6n2c5c31)C(=O)NC4", "assay": "enzyme activity, inhibitor", "conditions": "1 µM", "endpoint": "inhibition", "value": "0%"}
{"SMILES": "C#Cc1cc(-c2cc(Nc3nc(N[C@@H](C)c4ccc(F)cn4)ncc3Cl)n[nH]2)ccc1C=O", "assay": "enzyme activity, inhibitor", "conditions": "0.2 µM", "endpoint": "inhibition", "value": "4.78%"}
{"SMILES": "CC(C)S(=O)(=O)c1ccc2nccc(Nc3ccc4sc(C5CCCC5)nc4c3)c2c1", "assay": "enzyme activity, inhibitor", "conditions": "1 µM", "endpoint": "activity vs control", "value": "96%"}
{"SMILES": "CCCCC(=O)Nc1ccc(-c2ccc3ncn(CCC)c(=O)c3c2)cn1", "assay": "binding, competition with immobilised ligand", "conditions": "0.5 µM", "endpoint": "remaining binding", "value": "100%"}
{"SMILES": "C1=C/COCc2cc(ccc2OCCN2CCCC2)Nc2nccc(n2)-c2cccc(c2)COC/1", "assay": "cell-free assay", "conditions": "0.1 µM", "endpoint": "remaining signal", "value": "72%"}
{"SMILES": "C[C@H]1CC[C@H](n2c3cnccc3c3cnc(Nc4ccc5c(n4)CCN(C(=O)CO)C5)nc32)CC1", "assay": "cell-free assay", "conditions": "1 µM", "endpoint": "remaining signal", "value": "100%"}
